From ChEMBL document CHEMBL6134793, “Synthesis and structure-activity study of the antimicrobial lipopeptide brevibacillin” (RSC Med Chem, 2024)
Values after ≈ are worked out from the molar mass of the structure shown.

Tests used:
[1] = Cytotoxicity against human Caco-2 cells assessed as inhibition of cell viability incubated for 48 hrs by Cell Titer GLO assay; type: toxicity, cell-based
Procedure, shortened: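 Caco-2 cells in DMEM with 10% FCS, seeded 25 000 per well, adhered overnight, then given peptide at 2–256 μg mL−1 in complete medium for 48 h at 37 °C, 5% CO2. Controls: cisplatin 125 μM; 0.1% DMSO medium. Viability by ATP luminescence (CellTiter-Glo) versus untreated cells; IC50 from dose–response; mean ± SEM of at least three independent experiments.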

Listeria monocytogenes = assay: Antimicrobial activity against Listeria monocytogenes ATCC 19111 assessed as growth inhibition by microdilution assay; type: functional
Procedure, shortened: (§1)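 Twofold serial microdilution of peptide (stocks 2 mg mL−1, diluted to 512 μg mL−1 in water with 10% DMSO) in strain medium, about 1 × 10^4 cfu per well. Media: TSB 20 h 37 °C (S. aureus, L. monocytogenes, B. subtilis, E. faecalis); LB 20 h 37 °C (P. aeruginosa, S. enterica, E. coli); Brucella 48 h 37 °C (C. coli). A595 read; MIC = lowest concentration with no visible growth; triplicate.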

Pseudomonas aeruginosa [2] = assay: Antimicrobial activity against Pseudomonas aeruginosa ATCC […] assessed as growth inhibition by microdilution assay; type: functional; procedure, shortened: as §1
[3] = Antimicrobial activity against Salmonella enterica serovar Newport ATCC 6962 assessed as growth inhibition by microdilution assay; type: functional, Salmonella enterica subsp. enterica serovar Newport; procedure, shortened: as §1
Pseudomonas aeruginosa [4] = assay: Antimicrobial activity against Pseudomonas aeruginosa ATCC […] assessed as diameter of growth inhibition at 128 ug/ml by radial diffusion assay; type: functional; details: dose 128 µg/ml
Procedure, shortened: (§2)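 Agar well diffusion. Overnight cultures inoculated at 1% into 0.75% soft agar (TSB for S. aureus, LB for P. aeruginosa). Each well received 80 μL of peptide at 128 μg mL−1 in water with 10% DMSO; 10% DMSO served as negative control. Inhibition zone diameter scored after strain-specific incubation.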

Staphylococcus aureus [5] = assay: Antimicrobial activity against Staphylococcus aureus ATCC 6538 assessed as growth inhibition by microdilution assay; type: functional; procedure, shortened: as §1
Enterococcus faecalis = assay: Antimicrobial activity against Enterococcus faecalis ATCC 29212 assessed as growth inhibition by microdilution assay; type: functional; procedure, shortened: as §1
[6] = Hemolytic activity in human erythrocytes at 128 ug/ml measured after 1 hr by absorbance based assay relative to control; type: toxicity, cell-based, Erythrocyte; details: at 128 µg/mL, read-out: Activity
Procedure, shortened: (§3)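 Washed human donor erythrocytes at 1% hematocrit in PBS pH 7.4 exposed to twofold peptide dilutions (final 2–256 μg mL−1, up to 1% DMSO) for 1 h at 37 °C. After centrifugation, supernatant A405 read. % hemolysis relative to PBS (0%) and 1% Triton X-100 (100%). Triplicate; mean ± SEM.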

Escherichia coli = assay: Antimicrobial activity against Escherichia coli ATCC 25922 assessed as growth inhibition by microdilution assay; type: functional; procedure, shortened: as §1
Staphylococcus aureus [7] = assay: Antimicrobial activity against Staphylococcus aureus ATCC 6538 assessed as diameter of growth inhibition at 128 ug/ml by radial diffusion assay; type: functional; details: dose 128 µg/ml; procedure, shortened: as §2
Bacillus subtilis = assay: Antimicrobial activity against Bacillus subtilis ATCC 23957 assessed as growth inhibition by microdilution assay; type: functional; procedure, shortened: as §1
Clostridium perfringens = assay: Antimicrobial activity against Clostridium perfringens ATCC 3628 assessed as growth inhibition by microdilution assay; type: functional
Procedure, shortened: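 Broth microdilution: twofold serial peptide dilutions in reinforced clostridial medium (RCM), seeded with about 1 × 10^4 cfu per well, incubated 20 h at 37 °C. Working solution 512 μg mL−1 made from a 2 mg mL−1 stock in water with 10% DMSO. Growth read as absorbance at 595 nm. MIC taken as the lowest concentration giving complete inhibition of visible growth; run in triplicate.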

Campylobacter coli = assay: Antimicrobial activity against Campylobacter coli ATCC 33559 assessed as growth inhibition by microdilution assay; type: functional; procedure, shortened: as §1
[8] = Hemolytic activity in human erythrocytes at 256 ug/ml measured after 1 hr by absorbance based assay relative to control; type: toxicity, cell-based, Erythrocyte; details: at 256 µg/mL, read-out: Activity; procedure, shortened: as §3

Row | Structure (SMILES) | IC50 at 48 h [1] | MIC (Listeria monocytogenes) | MIC (Pseudomonas aeruginosa [2]) | MIC [3] | Activity (Pseudomonas aeruginosa [4]) | MIC (Staphylococcus aureus [5]) | MIC (Enterococcus faecalis) | hemolysis at 1 h, 128 ug/ml [6] | MIC (Escherichia coli) | Activity (Staphylococcus aureus [7]) | MIC (Bacillus subtilis) | MIC (Clostridium perfringens) | MIC (Campylobacter coli) | hemolysis at 1 h, 256 ug/ml [8]
1 | C/C=C(/NC(=O)[C@@H](O)[C@@H](C)CC)C(=O)N[C@@H](CC(C)C)C(=O)N[C@H](CCCN)C(=O)N[C@H](C(=O)N[C@H](C(=O)N[C@H](C(=O)N[C@H](CCCCN)C(=O)N[C@H](C(=O)N[C@H](C(=O)N[C@@H](CCCCN)C(=O)N[C@H](Cc1ccc(O)cc1)C(=O)N[C@@H](CC(C)C)C(=O)N[C@H](CO)C(C)C)C(C)C)C(C)C)C(C)C)C(C)C)[C@@H](C)CC | 25.7 µg/mL (≈ 16.4 µM) | 1 µg/mL | 2 µg/mL | > 128 µg/mL | 12 mm | 4 µg/mL | 16 µg/mL | 1.65% | 32 µg/mL | 11 mm | 2 µg/mL | 4 µg/mL | 16 µg/mL | –
2 | CC[C@H](C)[C@H](O)C(=O)N[C@@H](CO)C(=O)N[C@@H](CC(C)C)C(=O)N[C@H](CCCN)C(=O)N[C@H](C(=O)N[C@H](C(=O)N[C@H](C(=O)N[C@H](CCCCN)C(=O)N[C@H](C(=O)N[C@H](C(=O)N[C@@H](CCCCN)C(=O)N[C@H](Cc1ccc(O)cc1)C(=O)N[C@@H](CC(C)C)C(=O)N[C@H](CO)C(C)C)C(C)C)C(C)C)C(C)C)[C@@H](C)CC)[C@@H](C)CC | 42.2 µg/mL (≈ 26.6 µM) | 1 µg/mL | 4 µg/mL | > 128 µg/mL | 12 mm | 8 µg/mL | > 128 µg/mL | 1.2% | 32 µg/mL | 11 mm | 2 µg/mL | 8 µg/mL | 32 µg/mL | 4.9%
3 | C/C=C(/NC(=O)[C@@H](O)[C@@H](C)CC)C(=O)N[C@@H](CC(C)C)C(=O)N[C@H](CCCN)C(=O)N[C@H](C(=O)N[C@H](C(=O)N[C@H](C(=O)N[C@H](CCCCN)C(=O)N[C@H](C(=O)N[C@H](C(=O)N[C@@H](CCCCN)C(=O)N[C@H](Cc1ccc(O)cc1)C(=O)N[C@@H](CC(C)C)C(=O)N[C@H](CO)C(C)C)C(C)C)[C@@H](C)CC)C(C)C)[C@@H](C)CC)[C@@H](C)CC | 6.5 µg/mL (≈ 4.07 µM) | 1 µg/mL | 1 µg/mL | 64 µg/mL | 12 mm | 2 µg/mL | 2 µg/mL | 55% | 32 µg/mL | 11 mm | 0.5 µg/mL | 2 µg/mL | 8 µg/mL | 89.9%
4 | CC[C@H](C)[C@H](O)C(=O)N[C@H](C(=O)N[C@@H](CC(C)C)C(=O)N[C@H](CCCN)C(=O)N[C@H](C(=O)N[C@H](C(=O)N[C@H](C(=O)N[C@H](CCCCN)C(=O)N[C@H](C(=O)N[C@H](C(=O)N[C@@H](CCCCN)C(=O)N[C@H](Cc1ccc(O)cc1)C(=O)N[C@@H](CC(C)C)C(=O)N[C@H](CO)C(C)C)C(C)C)C(C)C)C(C)C)[C@@H](C)CC)[C@@H](C)CC)C(C)C | 8.3 µg/mL (≈ 5.19 µM) | 1 µg/mL | 1 µg/mL | > 128 µg/mL | 7 mm | 1 µg/mL | 4 µg/mL | 53.1% | > 128 µg/mL | 7 mm | 1 µg/mL | 4 µg/mL | 8 µg/mL | 84%
5 | CC[C@H](NC(=O)[C@@H](NC(C)=O)[C@@H](C)CC)C(=O)N[C@@H](CC(C)C)C(=O)N[C@H](CCCN)C(=O)N[C@H](C(=O)N[C@H](C(=O)N[C@H](C(=O)N[C@H](CCCCN)C(=O)N[C@H](C(=O)N[C@H](C(=O)N[C@@H](CCCCN)C(=O)N[C@H](Cc1ccc(O)cc1)C(=O)N[C@@H](CC(C)C)C(=O)N[C@H](CO)C(C)C)C(C)C)C(C)C)C(C)C)[C@@H](C)CC)[C@@H](C)CC | 17.6 µg/mL (≈ 10.8 µM) | 2 µg/mL | 2 µg/mL | > 128 µg/mL | 7 mm | 2 µg/mL | 32 µg/mL | 23.3% | > 128 µg/mL | 7 mm | 4 µg/mL | 2 µg/mL | 16 µg/mL | 38.2%
6 | CC[C@H](C)[C@H](O)C(=O)N[C@@H](C)C(=O)N[C@@H](CC(C)C)C(=O)N[C@H](CCCN)C(=O)N[C@H](C(=O)N[C@H](C(=O)N[C@H](C(=O)N[C@H](CCCCN)C(=O)N[C@H](C(=O)N[C@H](C(=O)N[C@@H](CCCCN)C(=O)N[C@H](Cc1ccc(O)cc1)C(=O)N[C@@H](CC(C)C)C(=O)N[C@H](CO)C(C)C)C(C)C)C(C)C)C(C)C)[C@@H](C)CC)[C@@H](C)CC | 13.5 µg/mL (≈ 8.59 µM) | 1 µg/mL | 1 µg/mL | > 128 µg/mL | 12 mm | 2 µg/mL | 4 µg/mL | – | 64 µg/mL | 11 mm | 2 µg/mL | 2 µg/mL | 8 µg/mL | –
7 | CC[C@H](C)[C@H](O)C(=O)N[C@H](C(=O)N[C@@H](CC(C)C)C(=O)N[C@H](CCCN)C(=O)N[C@H](C(=O)N[C@H](C(=O)N[C@H](C(=O)N[C@H](CCCCN)C(=O)N[C@H](C(=O)N[C@H](C(=O)N[C@@H](CCCCN)C(=O)N[C@H](Cc1ccc(O)cc1)C(=O)N[C@@H](CC(C)C)C(=O)N[C@H](CO)C(C)C)C(C)C)C(C)C)C(C)C)[C@@H](C)CC)[C@@H](C)CC)[C@@H](C)O | 32.2 µg/mL (≈ 20.1 µM) | 4 µg/mL | 2 µg/mL | > 128 µg/mL | 12 mm | 2 µg/mL | 16 µg/mL | 1.2% | 32 µg/mL | 11 mm | 1 µg/mL | 4 µg/mL | 16 µg/mL | 4.9%
